Reference: PubChem BioAssay AID743256 (The Scripps Research Institute Molecular Screening Center, 2014)
In all, about 2,900 compounds went through this assay and about 1,300 (45%) were called active. So high a share suggests a set chosen from earlier hits. These entries were drawn from the full list. A number with no mark means an inactive call.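 The calls were made as follows: active = mean inhibition over the triplicate runs exceeds the activity threshold set in the earlier primary screen (cut at about 20% in these data); inactive = the rest.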

target: Disintegrin and metalloproteinase domain-containing protein 10 (Homo sapiens) (UniProt O14672); assay: ADAM10 inhibitors, counter-screen for ADAM17 exosite inhibitor project, biochemical, FRET, human ADAM10 (AID 743256); conditions: recombinant ADAM10, EDANS/DABCYL FRET peptide cleavage, 3 h; at 6.95 µM; hits give high values;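 also: 0% = DMSO wells and 100% = marimastat wells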
How it was run: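 System: human ADAM10 metalloprotease enzyme in a cell-free biochemical assay; amount: enzyme 2X stock at 20 nM; signal: FRET fluorescence readout; also added: EDANS/DABCYL DM2 peptide, 2X stock 20 µM; control set: 1 µM marimastat (high) and DMSO (low); times: 30 min plus 3 h, 25 °C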

Disintegrin and metalloproteinase domain-containing protein 10 (Homo sapiens), sequence (O14672 214-748 limits assumed): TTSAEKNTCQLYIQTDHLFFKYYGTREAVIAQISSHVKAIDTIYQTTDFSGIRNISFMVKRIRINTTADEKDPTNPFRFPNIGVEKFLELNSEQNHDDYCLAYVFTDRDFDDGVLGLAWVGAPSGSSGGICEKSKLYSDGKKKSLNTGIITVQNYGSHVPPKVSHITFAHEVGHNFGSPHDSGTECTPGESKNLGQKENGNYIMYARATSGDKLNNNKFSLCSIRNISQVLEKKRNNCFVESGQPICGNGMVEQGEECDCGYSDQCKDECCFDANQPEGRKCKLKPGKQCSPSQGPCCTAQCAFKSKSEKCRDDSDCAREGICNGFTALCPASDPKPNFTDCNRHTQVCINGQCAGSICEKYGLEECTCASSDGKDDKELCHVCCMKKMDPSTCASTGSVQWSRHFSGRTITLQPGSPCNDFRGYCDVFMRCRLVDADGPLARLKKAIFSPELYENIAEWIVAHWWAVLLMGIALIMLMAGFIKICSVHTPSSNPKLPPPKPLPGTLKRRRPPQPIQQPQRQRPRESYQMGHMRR

Question: For `COC(=O)c1c(C)[nH]c(C(=O)/C=C/c2ccc(Cl)cc2)c1C`, which inhibition is on record?
Answer: -38.4%

Question: `COc1cccc(/C=N/NC(=O)c2cccc([N+](=O)[O-])c2)c1OS(=O)(=O)c1ccc(C)cc1` was tested. Which inhibition did it give?
Answer: 27.1% (active)

Question: With `CC(C)(C)OC(=O)CNC(=O)c1[nH]cnc1C(=O)N[C@@H](Cc1ccccc1)C(=O)OCc1ccccc1` as the molecule, how does the inhibition read?
Answer: 42.9% (active)

Question: Which inhibition does the source give for `Cn1c(=O)c2c(nc(N/N=C/c3cccs3)n2Cc2ccc(Br)cc2)n(C)c1=O` here?
Answer: -80.2%

Question: With `C#CCN(C[C@H]1[C@H](OC(=O)NC2CCCC2)[C@H](OC(=O)NC2CCCC2)C[C@H]2C(=O)N(c3ccccc3)C(=O)[C@@H]12)S(=O)(=O)c1ccc(C)cc1` as the molecule, how does the inhibition read?
Answer: 19.1%

Question: With `FC(F)(F)Oc1ccccc1C(c1nnnn1C1CCCCC1)N1CCN(C/C=C/c2ccccc2)CC1` (centres undefined) as the molecule, how does the inhibition read?
Answer: 17.1%

Question: With `Cc1cc(NC(=O)CN2C(=O)NC(CC(C)C)C2=O)no1` (centres undefined) as the molecule, how does the inhibition read?
Answer: 26.2% (active)

Question: Which inhibition does the source give for `CCOC(=O)c1cccc(NC(=O)CN(C)S(=O)(=O)c2ccc(-c3cocn3)s2)c1` here?
Answer: 4.04%

Question: Which inhibition does the source give for `Cc1ccc(OCc2nnc(SC/C=C/c3ccccc3)n2Cc2ccco2)cc1` here?
Answer: 18.7%

Question: Which inhibition does the source give for `O=C1NC(=O)C(c2ccc(Cl)cc2)N1` (centres undefined) here?
Answer: 6.62%

Question: Which inhibition does the source give for `COc1ccc(S(=O)(=O)Nc2ccc(O)c(Sc3nc4ccccc4s3)c2)cc1` here?
Answer: 20.5% (active)

Question: How did the inhibition turn out when `O=C1/C(=C\c2ccsc2)NC(=S)N1c1ccccc1` was run?
Answer: 10.1%

Question: Which inhibition does the source give for `CC(C)(C)N1C(=O)[C@H]2[C@@H](c3ccc(Br)cc3)N3C(=O)N(c4cccc(Cl)c4)C(=O)[C@@]3(C)[C@H]2C1=O` here?
Answer: 22.2% (active)

Question: `COc1cc(C2CC(=O)N3CN(Cc4ccccc4)CSC3=C2C#N)ccc1OCc1ccccc1` (centres undefined) was tested. Which inhibition did it give?
Answer: 26.5% (active)

Question: `O=C(CC1SC(=Nc2ccccc2)N(Cc2ccccn2)C1=O)Nc1cccc(Cl)c1` (centres undefined) was tested. Which inhibition did it give?
Answer: 35% (active)

Question: How did the inhibition turn out when `CS(=O)(=O)Nc1cccc(C2=NN(S(=O)(=O)c3ccccc3)C(c3cccs3)C2)c1` (centres undefined) was run?
Answer: 11.9%

Question: With `Cc1sc2nc(SCC(=O)c3ccc(O)c(O)c3)n(Cc3ccco3)c(=O)c2c1C` as the molecule, how does the inhibition read?
Answer: 16.8%

Question: With `CCOc1ccccc1C1CC(c2cccc(NS(C)(=O)=O)c2)=NN1C(=O)c1ccccc1` (centres undefined) as the molecule, how does the inhibition read?
Answer: -1.35%

Question: With `CCc1cccc(NC(=O)COC(=O)C2CCN(c3ccc(C(F)(F)F)cn3)CC2)c1` as the molecule, how does the inhibition read?
Answer: 25.6% (active)

Question: `CC(C)(C)OC(=O)N1CCC(NC(=O)c2[nH]cnc2C(=O)N[C@@H](Cc2ccccc2)C(=O)OCc2ccccc2)CC1` was tested. Which inhibition did it give?
Answer: 35.8% (active)

Question: How did the inhibition turn out when `COc1ccc(Cl)cc1NC(=O)COC(=O)C(CC(C)C)N1C(=O)C2CC=CCC2C1=O` (centres undefined) was run?
Answer: 17.9%

Question: How did the inhibition turn out when `CC1(C)C=Cc2c(ccc3c2OC[C@@H](c2ccc(O)cc2O)C3)O1` was run?
Answer: 24.2% (active)

Question: For `Cn1nc(C(F)(F)F)c2cc(NC(=O)OCC(C)(C)C)sc21`, which inhibition is on record?
Answer: 13%

Question: For `CN(C)c1ccc(NC(=O)NC2CCCCN(Cc3ccc(Cl)cc3)C2=O)cc1` (centres undefined), which inhibition is on record?
Answer: 1.4%

Question: `CC(C)(C)c1ccc(S(=O)(=O)NCC2CCN(C(=O)C(=O)c3cc4ccccc4o3)CC2)cc1` was tested. Which inhibition did it give?
Answer: 24.1% (active)

Question: With `O=C(CN1CCN(c2nc(-c3ccccc3)cs2)CC1)NCc1ccc2c(c1)OCO2` as the molecule, how does the inhibition read?
Answer: 24.1% (active)

Question: For `O=C(Nc1ccc(C(=O)NCc2ccccc2Cl)cc1)C1=CSCCO1`, which inhibition is on record?
Answer: 9.95%

Question: Which inhibition does the source give for `COc1cc(/C=N/n2c(C)n[nH]c2=S)ccc1OCc1ccccc1` here?
Answer: -1.14%

Question: How did the inhibition turn out when `O=C(CSc1nc(-c2ccccc2)cs1)Nc1cccc([N+](=O)[O-])c1` was run?
Answer: 24.3% (active)

Question: Which inhibition does the source give for `O=C(Cc1ccc(Cl)c(Cl)c1)Nc1ccc(SC(F)F)cc1` here?
Answer: 43.3% (active)

Question: For `CC(=O)Nc1ccc(S(=O)(=O)Oc2ccc(Br)cc2C(=S)N2CCOCC2)cc1`, which inhibition is on record?
Answer: 13.5%

Question: `Cc1ccc(Cn2nnc3c(=O)[nH]c(C4CCN(S(=O)(=O)/C=C/c5ccccc5)CC4)nc32)cc1` was tested. Which inhibition did it give?
Answer: 41.6% (active)

Question: With `C=CC(COCc1ccccc1)N(CC(=O)OC)S(=O)(=O)c1cc(Br)ccc1OC` (centres undefined) as the molecule, how does the inhibition read?
Answer: 13.2%

Question: `O=C(Nn1c(SCc2ccc([N+](=O)[O-])cc2)nc2ccccc2c1=O)c1ccc(F)cc1` was tested. Which inhibition did it give?
Answer: 30.6% (active)
